According to ChEMBL document CHEMBL4311965, “Antimicrobial activity of amphipathic α,α-disubstituted β-amino amide derivatives against ESBL - CARBA producing multi-resistant bacteria; effect of halogenation, lipophilicity and cationic character” (Eur J Med Chem, 2019):
Values after ≈ are worked out from the molar mass of the structure shown.

Legend:
[1] = tested on: Corynebacterium glutamicum; assay: Antibacterial activity against Corynebacterium glutamicum ATCC 13032 cultured in MHB medium assessed as no bacterial growth incubated at 20 degC for 24 hrs by microdilution susceptibility test; format: functional; settings: ATCC 13032, 24 h
Summary of the method: (§1)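 Broth microdilution per CLSI M07-A9 with modifications. Inoculum about 2.5–3 x 10⁴ cells/mL in Mueller-Hinton broth, mixed 1:1 with test derivative. DMSO stocks diluted in double-distilled water, final DMSO <1%. Incubation 24 h at 37 °C (20 °C for C. glutamicum). Growth and sterility controls included; oxytetracycline reference.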

Pseudomonas aeruginosa [2] = assay: Antibacterial activity against Pseudomonas aeruginosa PA01 DSM 19880 (ATCC 15692) cultured in MHB medium assessed as no bacterial growth incubated at 37 degC for 24 hrs by microdilution susceptibility test; format: functional; settings: PAO1 DSM 19880 (ATCC 15692); summary of the method: as §1
Erythrocyte = assay: Hemolytic activity against human RBC incubated for 1 hr; format: cell-based
Summary of the method: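 Heparinized human blood washed three times in warm PBS and set to 10% hct. Erythrocytes at 1% v/v final, with compound in PBS (DMSO <1%), shaken 1 h at 37 °C and then centrifuged. Supernatant absorbance read at 405 and 545 nm after PBS background subtraction. Haemolysis taken relative to 1% Triton X-100. Three independent replicates, EC50 averaged.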

[3] = Selectivity index, ratio of EC50 for hemolytic activity against human RBC to MIC for antibacterial activity against Staphylococcus aureus ATCC 9144; format: toxicity; settings: human red blood cells (RBC)
Summary of the method: (§2)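 Selectivity index is the RBC haemolysis EC50 divided by the MIC against the E. coli or S. aureus reference strain.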

[4] = Selectivity index, ratio of EC50 for hemolytic activity against human RBC to MIC for antibacterial activity against Escherichia coli ATCC 25922; format: toxicity; settings: human red blood cells (RBC); summary of the method: as §2
Staphylococcus aureus [5] = assay: Antibacterial activity against multidrug-resistant Staphylococcus aureus WIS cultured in MHB medium assessed as reduction in bacterial growth incubated for 24 hrs by microdilution susceptibility test; format: functional
Summary of the method: (§3)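 Broth microdilution per CLSI M07-A9 (modified). Working solutions made from concentrated DMSO stocks kept at r.t., diluted in double-distilled water, final DMSO <1%. Inoculum 1–1.2 x 10⁶ cells/mL in Mueller-Hinton broth, mixed 1:1 with compound. 37 °C, 24 h, four parallels. Read as OD₆₀₀. Where precipitation left residual OD, the point of major OD decrease was taken as the inhibitory concentration.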

Staphylococcus aureus [6] = assay: Antibacterial activity against multidrug-resistant Staphylococcus aureus IHT 99040 cultured in MHB medium assessed as reduction in bacterial growth incubated for 24 hrs by microdilution susceptibility test; format: functional; settings: IHT 99040, 24 h; summary of the method: as §3
Enterococcus faecium [7] = assay: Antibacterial activity against multidrug-resistant Enterococcus faecium 50901530 cultured in BHIB medium assessed as reduction in bacterial growth incubated for 24 hrs by microdilution susceptibility test; format: functional; settings: Enterococcus faecium, 50901530, 24 h
Summary of the method: (§4)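 Enterococci grown in Brain Heart Infusion broth, otherwise broth microdilution per CLSI M07-A9 (modified). Concentrated DMSO stocks kept at r.t. and diluted in double-distilled water, final DMSO <1%. Inoculum 1–1.2 x 10⁶ cells/mL mixed 1:1 with compound. 37 °C, 24 h, four parallels. OD₆₀₀ read-out, lowest concentration with no growth.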

Enterococcus faecium [8] = assay: Antibacterial activity against multidrug-resistant Enterococcus faecium 50758899 cultured in BHIB medium assessed as reduction in bacterial growth incubated for 24 hrs by microdilution susceptibility test; format: functional; settings: Enterococcus faecium, 50758899, 24 h; summary of the method: as §4
Escherichia coli [9] = assay: Antibacterial activity against multidrug-resistant Escherichia coli 50579417 producing oxcillinase-48 cultured in MHB medium assessed as reduction in bacterial growth incubated for 24 hrs by microdilution susceptibility test; format: functional; settings: Escherichia coli, 50579417, 24 h; summary of the method: as §3
Escherichia coli [10] = assay: Antibacterial activity against multidrug-resistant Escherichia coli 50639799 producing Verona integron encoded metallo beta-lactamse-29 cultured in MHB medium assessed as reduction in bacterial growth incubated for 24 hrs by microdilution susceptibility test; format: functional; settings: Escherichia coli, 50639799, 24 h; summary of the method: as §3
Escherichia coli [11] = assay: Antibacterial activity against multidrug-resistant Escherichia coli 50739822 producing New Delhi metallo-beta-lactamase-1 cultured in MHB medium assessed as reduction in bacterial growth incubated for 24 hrs by microdilution susceptibility test; format: functional; settings: Escherichia coli, 50739822, 24 h; summary of the method: as §3
Escherichia coli [12] = assay: Antibacterial activity against multidrug-resistant Escherichia coli 50857972 producing imipenem-type carbapenemase-26 cultured in MHB medium assessed as reduction in bacterial growth incubated for 24 hrs by microdilution susceptibility test; format: functional; settings: Escherichia coli, 50857972, 24 h; summary of the method: as §3
Pseudomonas aeruginosa [13] = assay: Antibacterial activity against multidrug-resistant Pseudomonas aeruginosa K44-24 producing imipenem-type carbapenemase-14 cultured in MHB medium assessed as reduction in bacterial growth incubated for 24 hrs by microdilution susceptibility test; format: functional; settings: K44-24, 24 h; summary of the method: as §3
Pseudomonas aeruginosa [14] = assay: Antibacterial activity against multidrug-resistant Pseudomonas aeruginosa 50692172 producing New Delhi metallo-beta-lactamase-1 cultured in MHB medium assessed as reduction in bacterial growth incubated for 24 hrs by microdilution susceptibility test; format: functional; settings: Pseudomonas aeruginosa, 50692172, 24 h; summary of the method: as §3
Pseudomonas aeruginosa [15] = assay: Antibacterial activity against multidrug-resistant Pseudomonas aeruginosa 50692520 producing Verona integron encoded metallo beta-lactamse cultured in MHB medium assessed as reduction in bacterial growth incubated for 24 hrs by microdilution susceptibility test; format: functional; settings: Pseudomonas aeruginosa, 50692520, 24 h; summary of the method: as §3
Klebsiella pneumoniae [16] = assay: Antibacterial activity against multidrug-resistant Klebsiella pneumoniae K47-25 producing carbapenemase-2 cultured in MHB medium assessed as reduction in bacterial growth incubated for 24 hrs by microdilution susceptibility test; format: functional; settings: K47-25, 24 h; summary of the method: as §3
Klebsiella pneumoniae [17] = assay: Antibacterial activity against multidrug-resistant Klebsiella pneumoniae K66-45 producing New Delhi metallo-beta-lactamase-1 cultured in MHB medium assessed as reduction in bacterial growth incubated for 24 hrs by microdilution susceptibility test; format: functional; settings: K66-45, 24 h; summary of the method: as §3
Klebsiella pneumoniae [18] = assay: Antibacterial activity against multidrug-resistant Klebsiella pneumoniae 50531633 producing New Delhi metallo-beta-lactamase-1 and oxcillinase-181 cultured in MHB medium assessed as reduction in bacterial growth incubated for 24 hrs by microdilution susceptibility test; format: functional; settings: Klebsiella pneumoniae, 50531633, 24 h; summary of the method: as §3
Klebsiella pneumoniae [19] = assay: Antibacterial activity against multidrug-resistant Klebsiella pneumoniae 50667959 producing Verona integron encoded metallo beta-lactamse-1 cultured in MHB medium assessed as reduction in bacterial growth incubated for 24 hrs by microdilution susceptibility test; format: functional; settings: Klebsiella pneumoniae, 50667959, 24 h; summary of the method: as §3
Acinetobacter baumannii [20] = assay: Antibacterial activity against multidrug-resistant Acinetobacter baumannii K44-35 producing oxcillinase-23 cultured in MHB medium assessed as reduction in bacterial growth incubated for 24 hrs by microdilution susceptibility test; format: functional; settings: K44-35, 24 h; summary of the method: as §3
Acinetobacter baumannii [21] = assay: Antibacterial activity against multidrug-resistant Acinetobacter baumannii K47-42 producing oxcillinase-23 cultured in MHB medium assessed as reduction in bacterial growth incubated for 24 hrs by microdilution susceptibility test; format: functional; settings: K47-42, 24 h; summary of the method: as §3
Acinetobacter baumannii [22] = assay: Antibacterial activity against multidrug-resistant Acinetobacter baumannii K55-13 producing oxcillinase-24 cultured in MHB medium assessed as reduction in bacterial growth incubated for 24 hrs by microdilution susceptibility test; format: functional; settings: K55-13, 24 h; summary of the method: as §3

## NCCNC(=O)C(CN)(Cc1ccc(F)c2ccccc12)Cc1ccc(F)c2ccccc12
[1]
  MIC: 2 µg/mL (≈ 4.47 µM)
Pseudomonas aeruginosa [2]
  MIC: 8 µg/mL (≈ 17.9 µM)
Erythrocyte
  EC50: 74 µg/mL (≈ 165 µM)
[3]
  selectivity ratio: 19
[4]
  selectivity ratio: 19
Staphylococcus aureus [5]
  MIC: 16 µg/mL (≈ 35.8 µM)
Staphylococcus aureus [6]
  MIC: 16 µg/mL (≈ 35.8 µM)
Enterococcus faecium [7]
  MIC: 16 µg/mL (≈ 35.8 µM)
Enterococcus faecium [8]
  MIC: 8 µg/mL (≈ 17.9 µM)
Escherichia coli [9]
  MIC: 8 µg/mL (≈ 17.9 µM)
Escherichia coli [10]
  MIC: 16 µg/mL (≈ 35.8 µM)
Escherichia coli [11]
  MIC: 16 µg/mL (≈ 35.8 µM)
Escherichia coli [12]
  MIC: 8 µg/mL (≈ 17.9 µM)
Pseudomonas aeruginosa [13]
  MIC: 32 µg/mL (≈ 71.5 µM)
Pseudomonas aeruginosa [14]
  MIC: > 32 µg/mL
Pseudomonas aeruginosa [15]
  MIC: > 32 µg/mL
Klebsiella pneumoniae [16]
  MIC: 32 µg/mL (≈ 71.5 µM)
Klebsiella pneumoniae [17]
  MIC: 8 µg/mL (≈ 17.9 µM)
Klebsiella pneumoniae [18]
  MIC: 8 µg/mL (≈ 17.9 µM)
Klebsiella pneumoniae [19]
  MIC: 8 µg/mL (≈ 17.9 µM)
Acinetobacter baumannii [20]
  MIC: > 32 µg/mL
Acinetobacter baumannii [21]
  MIC: 16 µg/mL (≈ 35.8 µM)
Acinetobacter baumannii [22]
  MIC: 32 µg/mL (≈ 71.5 µM)

## N=C(N)NCCNC(=O)C(CNC(=N)N)(Cc1cc(C(F)(F)F)cc(C(F)(F)F)c1)Cc1cc(C(F)(F)F)cc(C(F)(F)F)c1
[1]
  MIC: 0.5 µg/mL (≈ 0.749 µM)
Pseudomonas aeruginosa [2]
  MIC: 4 µg/mL (≈ 5.99 µM)
Erythrocyte
  EC50: 201 µg/mL (≈ 301 µM)
[3]
  selectivity ratio: 101
[4]
  selectivity ratio: 50
Staphylococcus aureus [5]
  MIC: 8 µg/mL (≈ 12 µM)
Staphylococcus aureus [6]
  MIC: 8 µg/mL (≈ 12 µM)
Enterococcus faecium [7]
  MIC: 4 µg/mL (≈ 5.99 µM)
Enterococcus faecium [8]
  MIC: 8 µg/mL (≈ 12 µM)
Escherichia coli [9]
  MIC: 32 µg/mL (≈ 47.9 µM)
Escherichia coli [10]
  MIC: 16 µg/mL (≈ 24 µM)
Escherichia coli [11]
  MIC: 32 µg/mL (≈ 47.9 µM)
Escherichia coli [12]
  MIC: 32 µg/mL (≈ 47.9 µM)
Pseudomonas aeruginosa [13]
  MIC: 32 µg/mL (≈ 47.9 µM)
Pseudomonas aeruginosa [14]
  MIC: 32 µg/mL (≈ 47.9 µM)
Pseudomonas aeruginosa [15]
  MIC: 16 µg/mL (≈ 24 µM)
Klebsiella pneumoniae [16]
  MIC: > 32 µg/mL
Klebsiella pneumoniae [17]
  MIC: > 32 µg/mL
Klebsiella pneumoniae [18]
  MIC: > 32 µg/mL
Klebsiella pneumoniae [19]
  MIC: > 32 µg/mL
Acinetobacter baumannii [20]
  MIC: > 32 µg/mL
Acinetobacter baumannii [21]
  MIC: > 32 µg/mL
Acinetobacter baumannii [22]
  MIC: > 32 µg/mL

## NCCNC(=O)C(CN)(Cc1cc(C(F)(F)F)cc(C(F)(F)F)c1)Cc1cc(C(F)(F)F)cc(C(F)(F)F)c1
[1]
  MIC: 1 µg/mL (≈ 1.71 µM)
Pseudomonas aeruginosa [2]
  MIC: 4 µg/mL (≈ 6.86 µM)
Erythrocyte
  EC50: 48 µg/mL (≈ 82.3 µM)
[3]
  selectivity ratio: 12
[4]
  selectivity ratio: 12
Staphylococcus aureus [5]
  MIC: 16 µg/mL (≈ 27.4 µM)
Staphylococcus aureus [6]
  MIC: 8 µg/mL (≈ 13.7 µM)
Enterococcus faecium [7]
  MIC: 4 µg/mL (≈ 6.86 µM)
Enterococcus faecium [8]
  MIC: 4 µg/mL (≈ 6.86 µM)
Escherichia coli [9]
  MIC: 16 µg/mL (≈ 27.4 µM)
Escherichia coli [10]
  MIC: 16 µg/mL (≈ 27.4 µM)
Escherichia coli [11]
  MIC: 16 µg/mL (≈ 27.4 µM)
Escherichia coli [12]
  MIC: 8 µg/mL (≈ 13.7 µM)
Pseudomonas aeruginosa [13]
  MIC: > 32 µg/mL
Pseudomonas aeruginosa [14]
  MIC: 32 µg/mL (≈ 54.8 µM)
Pseudomonas aeruginosa [15]
  MIC: > 32 µg/mL
Klebsiella pneumoniae [16]
  MIC: 32 µg/mL (≈ 54.8 µM)
Klebsiella pneumoniae [17]
  MIC: 32 µg/mL (≈ 54.8 µM)
Klebsiella pneumoniae [18]
  MIC: 16 µg/mL (≈ 27.4 µM)
Klebsiella pneumoniae [19]
  MIC: 16 µg/mL (≈ 27.4 µM)
Acinetobacter baumannii [20]
  MIC: 16 µg/mL (≈ 27.4 µM)
Acinetobacter baumannii [21]
  MIC: 16 µg/mL (≈ 27.4 µM)
Acinetobacter baumannii [22]
  MIC: 16 µg/mL (≈ 27.4 µM)
